The record followed here is ChEMBL document CHEMBL1155278, “3,4-Diaryl-isoxazoles and -imidazoles as potent dual inhibitors of p38alpha mitogen activated protein kinase and casein kinase 1delta” (J Med Chem, 2009).

In test [1] the target is SRSF protein kinase 1 (Homo sapiens) (UniProt Q96SB4). Description: Inhibition of SRPK1 assessed as residual activity at 10 uM by Cherenkov counting relative to control in presence of 50 uM ATP. Put shortly:
(§1)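 Single-concentration profiling at 10 μM in a 78-kinase panel. Kinase activity is expressed as a percentage of control assays run without compound.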

A short description of test [2]: Inhibition of PKA assessed as residual activity at 10 uM by Cherenkov counting relative to control in presence of 20 uM ATP. Put shortly: as §1
For test [3], the target named is Casein kinase I isoform delta (Homo sapiens, UniProt P48730). Nature of the test: Inhibition of CK1delta assessed as residual activity at 0.1 uM by Cherenkov counting relative to control in presence of 20 uM ATP. Summed up:
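CK1δ tested within a 76-protein-kinase panel with compound at 0.1 µM. ATP for each kinase was set near its Km for ATP. Read-out was residual activity as % of control assays without compound, given as mean ± SD, n = 3.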

For test [4], the target named is 3-phosphoinositide-dependent protein kinase 1 (Homo sapiens) (UniProt O15530). Nature of the test: Inhibition of PDK1 assessed as residual activity at 0.1 uM by Cherenkov counting relative to control in presence of 20 uM ATP.
Chain of 3-phosphoinositide-dependent protein kinase 1 (Homo sapiens) (O15530 whole entry, looked up): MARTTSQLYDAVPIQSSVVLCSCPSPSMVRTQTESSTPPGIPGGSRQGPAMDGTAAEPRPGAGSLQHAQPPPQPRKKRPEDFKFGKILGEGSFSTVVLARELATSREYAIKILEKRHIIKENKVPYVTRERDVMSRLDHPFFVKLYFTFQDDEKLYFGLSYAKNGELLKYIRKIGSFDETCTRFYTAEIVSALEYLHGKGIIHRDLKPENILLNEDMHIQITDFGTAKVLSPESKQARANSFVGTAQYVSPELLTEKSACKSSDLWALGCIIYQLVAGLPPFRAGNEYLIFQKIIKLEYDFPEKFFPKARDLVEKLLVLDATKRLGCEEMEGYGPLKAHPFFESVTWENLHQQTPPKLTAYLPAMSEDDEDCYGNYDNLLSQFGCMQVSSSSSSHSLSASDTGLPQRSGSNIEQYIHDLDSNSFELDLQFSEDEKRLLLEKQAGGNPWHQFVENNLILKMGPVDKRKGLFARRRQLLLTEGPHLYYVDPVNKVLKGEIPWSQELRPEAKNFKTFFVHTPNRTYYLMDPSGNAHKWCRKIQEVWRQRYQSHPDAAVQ
Test [5] concerns the target T1, Dual specificity tyrosine-phosphorylation-regulated kinase 3 (Homo sapiens) (UniProt O43781).
T1 sequence (whole entry): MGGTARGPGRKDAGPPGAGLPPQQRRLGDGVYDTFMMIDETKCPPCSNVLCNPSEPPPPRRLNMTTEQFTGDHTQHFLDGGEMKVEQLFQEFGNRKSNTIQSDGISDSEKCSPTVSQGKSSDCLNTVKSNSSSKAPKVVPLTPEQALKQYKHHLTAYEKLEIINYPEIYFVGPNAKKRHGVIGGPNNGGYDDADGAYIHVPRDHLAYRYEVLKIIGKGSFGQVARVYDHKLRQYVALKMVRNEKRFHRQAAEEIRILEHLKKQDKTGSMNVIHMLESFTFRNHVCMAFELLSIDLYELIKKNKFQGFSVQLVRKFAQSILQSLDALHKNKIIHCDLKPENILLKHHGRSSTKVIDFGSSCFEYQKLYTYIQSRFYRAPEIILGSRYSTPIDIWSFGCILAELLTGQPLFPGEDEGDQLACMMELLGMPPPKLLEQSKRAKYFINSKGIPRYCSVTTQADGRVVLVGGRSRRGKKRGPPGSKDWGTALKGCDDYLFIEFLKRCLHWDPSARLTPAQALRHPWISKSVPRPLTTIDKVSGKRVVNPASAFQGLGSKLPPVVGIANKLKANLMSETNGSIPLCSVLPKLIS
Nature of the test: Inhibition of DYRK3 assessed as residual activity at 0.1 uM by Cherenkov counting relative to control in presence of 5 uM ATP. Summed up: (§2)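 Single-concentration screen at 0.1 µM across a panel of 76 protein kinases. Each kinase was run at an ATP concentration approximating its ATP Km. Results are % mean residual activity versus control assays without compound (n = 3 ± SD).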

For test [6], the target named is MAP kinase-interacting serine/threonine-protein kinase 1 (Homo sapiens) (UniProt Q9BUB5). Nature of the test: Inhibition of MNK1 assessed as residual activity at 0.1 uM by Cherenkov counting relative to control in presence of 50 uM ATP. Summed up:
(§3)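 Single-concentration selectivity screen at 0.1 μM against a panel of 76 protein kinases. Each kinase was run at an ATP level approximating its Km for ATP. Output is mean residual activity as % of the control assay without compound, n = 3 ± SD.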

The target of test [7] is Ribosomal protein S6 kinase alpha-1 (Homo sapiens) (UniProt Q15418). Description: Inhibition of RSK1 assessed as residual activity at 0.1 uM by Cherenkov counting relative to control. Summed up: (§4)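 Single-concentration screen at 0.1 μM in a 76-kinase panel. ATP for each kinase was set near its Km for ATP. Residual activity is given as a percentage of control assays without compound, mean of n = 3 ± SD.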

The target of test [8] is Ephrin type-A receptor 2 (Homo sapiens) (UniProt P29317). Description: Inhibition of EPHA2 assessed as residual activity at 0.1 uM by Cherenkov counting relative to control in presence of 50 uM ATP. Summed up:
as §2

In test [9] the target is Tyrosine-protein kinase Yes (Homo sapiens) (UniProt P07947). Description: Inhibition of YES1 at 0.1 uM by Cherenkov counting in presence of 20 uM ATP. Put shortly: as §4
For test [10], the target named is Insulin receptor (Homo sapiens) (UniProt P06213). Description: Inhibition of histidine-tagged IR assessed as residual activity at 0.1 uM by Cherenkov counting relative to control in presence of 20 uM ATP. Summed up: as §4
Chain of Insulin receptor (Homo sapiens) (P06213 28-758 limits assumed): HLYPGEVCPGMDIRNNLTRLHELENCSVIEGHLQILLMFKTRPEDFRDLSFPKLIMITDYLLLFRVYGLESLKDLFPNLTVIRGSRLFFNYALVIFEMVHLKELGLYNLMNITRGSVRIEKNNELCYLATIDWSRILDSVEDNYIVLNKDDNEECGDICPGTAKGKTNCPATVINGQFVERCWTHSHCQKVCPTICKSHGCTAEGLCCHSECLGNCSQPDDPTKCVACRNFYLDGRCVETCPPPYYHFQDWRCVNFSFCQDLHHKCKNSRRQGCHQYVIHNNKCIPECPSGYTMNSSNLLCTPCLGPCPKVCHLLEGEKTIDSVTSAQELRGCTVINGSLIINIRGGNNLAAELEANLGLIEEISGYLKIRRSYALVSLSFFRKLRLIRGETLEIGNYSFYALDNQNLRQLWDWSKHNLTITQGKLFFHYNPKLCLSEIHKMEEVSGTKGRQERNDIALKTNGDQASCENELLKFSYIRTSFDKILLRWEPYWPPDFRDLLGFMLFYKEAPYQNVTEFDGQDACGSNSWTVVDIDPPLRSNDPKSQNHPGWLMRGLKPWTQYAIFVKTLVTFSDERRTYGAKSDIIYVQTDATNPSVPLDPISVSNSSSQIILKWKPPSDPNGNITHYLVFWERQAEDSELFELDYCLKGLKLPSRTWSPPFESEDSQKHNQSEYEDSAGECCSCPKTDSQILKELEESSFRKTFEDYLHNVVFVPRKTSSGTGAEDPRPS
Chain of Insulin receptor (Homo sapiens) (P06213 763-1382 limits assumed): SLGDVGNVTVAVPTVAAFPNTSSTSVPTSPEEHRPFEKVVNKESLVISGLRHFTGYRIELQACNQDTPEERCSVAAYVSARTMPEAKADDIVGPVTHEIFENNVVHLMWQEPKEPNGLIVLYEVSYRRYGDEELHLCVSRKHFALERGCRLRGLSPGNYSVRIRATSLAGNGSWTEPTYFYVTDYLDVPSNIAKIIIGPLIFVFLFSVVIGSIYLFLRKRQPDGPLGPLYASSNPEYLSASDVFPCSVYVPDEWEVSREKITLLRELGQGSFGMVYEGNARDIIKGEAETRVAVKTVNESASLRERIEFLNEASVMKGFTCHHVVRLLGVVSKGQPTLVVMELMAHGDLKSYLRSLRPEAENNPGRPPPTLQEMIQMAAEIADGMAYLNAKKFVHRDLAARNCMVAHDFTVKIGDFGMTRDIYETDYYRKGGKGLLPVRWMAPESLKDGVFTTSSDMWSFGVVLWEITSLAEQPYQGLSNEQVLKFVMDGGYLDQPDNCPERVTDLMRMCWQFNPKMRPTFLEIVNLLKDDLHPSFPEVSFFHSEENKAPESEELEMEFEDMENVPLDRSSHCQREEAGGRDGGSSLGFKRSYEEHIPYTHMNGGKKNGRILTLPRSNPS
For test [11], the target named is T2, Serine/threonine-protein kinase D1 (Homo sapiens) (UniProt Q15139).
T2 sequence (whole entry): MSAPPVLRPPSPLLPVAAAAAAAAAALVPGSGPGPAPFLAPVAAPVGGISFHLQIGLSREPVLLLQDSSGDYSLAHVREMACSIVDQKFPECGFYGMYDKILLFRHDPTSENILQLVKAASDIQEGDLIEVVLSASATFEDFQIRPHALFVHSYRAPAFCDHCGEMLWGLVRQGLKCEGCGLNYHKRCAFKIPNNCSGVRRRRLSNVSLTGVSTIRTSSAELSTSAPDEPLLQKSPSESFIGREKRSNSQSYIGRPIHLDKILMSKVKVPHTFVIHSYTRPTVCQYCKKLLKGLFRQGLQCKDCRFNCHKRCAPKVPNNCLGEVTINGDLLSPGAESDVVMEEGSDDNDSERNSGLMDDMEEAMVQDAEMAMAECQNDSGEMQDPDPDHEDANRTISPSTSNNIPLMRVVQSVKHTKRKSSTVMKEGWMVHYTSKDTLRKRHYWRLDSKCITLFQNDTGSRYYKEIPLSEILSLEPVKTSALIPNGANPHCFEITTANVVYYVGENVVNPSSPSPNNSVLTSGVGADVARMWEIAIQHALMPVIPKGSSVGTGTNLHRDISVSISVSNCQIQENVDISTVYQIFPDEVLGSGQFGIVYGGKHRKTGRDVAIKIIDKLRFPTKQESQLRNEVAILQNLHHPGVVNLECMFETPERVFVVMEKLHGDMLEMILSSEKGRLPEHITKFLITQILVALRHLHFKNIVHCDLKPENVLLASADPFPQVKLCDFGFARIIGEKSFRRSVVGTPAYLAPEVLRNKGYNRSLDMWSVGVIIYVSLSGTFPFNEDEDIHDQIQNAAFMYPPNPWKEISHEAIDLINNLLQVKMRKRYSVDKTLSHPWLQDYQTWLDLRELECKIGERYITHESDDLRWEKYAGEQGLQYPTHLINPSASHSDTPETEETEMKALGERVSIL
Description: Inhibition of PKD1 assessed as residual activity at 0.1 uM by Cherenkov counting relative to control in presence of 50 uM ATP. Put shortly:
as §4

The target of test [12] is Tyrosine-protein kinase Lck (Homo sapiens) (UniProt P06239). Description: Inhibition of Lck assessed as residual activity at 0.1 uM by Cherenkov counting relative to control in presence of 50 uM ATP. Put shortly:
as §3

Structures are written as SMILES.

Chain of SRSF protein kinase 1 (Homo sapiens) (Q96SB4 whole entry): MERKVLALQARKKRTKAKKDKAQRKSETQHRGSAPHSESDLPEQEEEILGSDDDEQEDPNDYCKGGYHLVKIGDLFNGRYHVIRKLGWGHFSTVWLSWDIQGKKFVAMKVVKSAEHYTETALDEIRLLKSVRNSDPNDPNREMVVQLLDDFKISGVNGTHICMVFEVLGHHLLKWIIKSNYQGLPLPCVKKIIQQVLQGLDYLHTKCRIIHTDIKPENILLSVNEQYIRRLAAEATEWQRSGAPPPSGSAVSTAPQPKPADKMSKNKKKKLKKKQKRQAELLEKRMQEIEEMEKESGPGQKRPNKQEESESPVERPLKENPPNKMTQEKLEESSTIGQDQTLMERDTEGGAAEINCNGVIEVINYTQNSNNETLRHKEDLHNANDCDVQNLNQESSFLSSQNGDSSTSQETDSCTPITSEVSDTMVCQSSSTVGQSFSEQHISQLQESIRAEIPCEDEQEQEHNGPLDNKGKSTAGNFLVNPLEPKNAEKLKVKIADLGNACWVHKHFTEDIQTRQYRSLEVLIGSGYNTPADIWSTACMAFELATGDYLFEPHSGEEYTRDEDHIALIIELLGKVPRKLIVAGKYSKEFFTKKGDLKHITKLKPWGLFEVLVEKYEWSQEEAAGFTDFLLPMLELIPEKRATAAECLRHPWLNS
Chain of Tyrosine-protein kinase Lck (Homo sapiens) (P06239 2-509 limits assumed): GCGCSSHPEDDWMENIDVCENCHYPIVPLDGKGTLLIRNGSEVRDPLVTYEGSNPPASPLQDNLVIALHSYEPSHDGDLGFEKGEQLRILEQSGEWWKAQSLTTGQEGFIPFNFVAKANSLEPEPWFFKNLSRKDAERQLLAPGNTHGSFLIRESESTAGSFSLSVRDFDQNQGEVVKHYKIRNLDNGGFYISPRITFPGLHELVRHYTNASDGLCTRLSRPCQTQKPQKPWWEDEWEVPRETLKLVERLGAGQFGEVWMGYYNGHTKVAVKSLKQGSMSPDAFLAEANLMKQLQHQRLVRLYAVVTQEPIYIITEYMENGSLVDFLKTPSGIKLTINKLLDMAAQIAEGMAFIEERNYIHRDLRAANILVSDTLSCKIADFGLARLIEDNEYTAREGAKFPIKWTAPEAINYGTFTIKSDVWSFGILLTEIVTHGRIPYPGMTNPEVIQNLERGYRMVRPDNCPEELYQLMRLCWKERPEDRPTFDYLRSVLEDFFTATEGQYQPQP
Chain of Ephrin type-A receptor 2 (Homo sapiens) (P29317 whole entry): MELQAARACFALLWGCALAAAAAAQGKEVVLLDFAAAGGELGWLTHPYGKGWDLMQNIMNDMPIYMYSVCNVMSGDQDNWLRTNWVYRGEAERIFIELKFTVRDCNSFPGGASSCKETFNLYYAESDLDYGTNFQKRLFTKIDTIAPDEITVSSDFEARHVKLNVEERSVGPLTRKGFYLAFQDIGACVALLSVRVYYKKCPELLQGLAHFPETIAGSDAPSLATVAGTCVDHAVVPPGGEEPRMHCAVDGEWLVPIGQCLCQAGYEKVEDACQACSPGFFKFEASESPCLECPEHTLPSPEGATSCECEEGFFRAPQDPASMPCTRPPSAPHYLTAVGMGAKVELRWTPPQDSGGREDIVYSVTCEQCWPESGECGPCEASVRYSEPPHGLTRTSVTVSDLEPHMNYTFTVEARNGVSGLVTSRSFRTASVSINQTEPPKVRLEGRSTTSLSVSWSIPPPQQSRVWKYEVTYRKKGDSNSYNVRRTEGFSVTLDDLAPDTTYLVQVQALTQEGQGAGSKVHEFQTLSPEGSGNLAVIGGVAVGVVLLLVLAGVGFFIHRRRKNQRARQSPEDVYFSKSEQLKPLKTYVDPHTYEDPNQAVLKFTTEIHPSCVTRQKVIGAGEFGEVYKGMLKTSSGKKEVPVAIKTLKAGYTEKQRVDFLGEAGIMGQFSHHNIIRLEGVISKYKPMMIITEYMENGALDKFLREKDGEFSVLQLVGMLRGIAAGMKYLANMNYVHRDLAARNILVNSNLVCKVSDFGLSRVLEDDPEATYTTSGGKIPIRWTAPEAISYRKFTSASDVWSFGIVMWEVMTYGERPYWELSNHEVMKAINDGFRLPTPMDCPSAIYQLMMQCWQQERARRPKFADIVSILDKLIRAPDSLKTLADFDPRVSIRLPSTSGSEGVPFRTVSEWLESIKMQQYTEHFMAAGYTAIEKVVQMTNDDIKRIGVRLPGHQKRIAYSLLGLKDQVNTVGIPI
Chain of MAP kinase-interacting serine/threonine-protein kinase 1 (Homo sapiens) (Q9BUB5 whole entry, looked up): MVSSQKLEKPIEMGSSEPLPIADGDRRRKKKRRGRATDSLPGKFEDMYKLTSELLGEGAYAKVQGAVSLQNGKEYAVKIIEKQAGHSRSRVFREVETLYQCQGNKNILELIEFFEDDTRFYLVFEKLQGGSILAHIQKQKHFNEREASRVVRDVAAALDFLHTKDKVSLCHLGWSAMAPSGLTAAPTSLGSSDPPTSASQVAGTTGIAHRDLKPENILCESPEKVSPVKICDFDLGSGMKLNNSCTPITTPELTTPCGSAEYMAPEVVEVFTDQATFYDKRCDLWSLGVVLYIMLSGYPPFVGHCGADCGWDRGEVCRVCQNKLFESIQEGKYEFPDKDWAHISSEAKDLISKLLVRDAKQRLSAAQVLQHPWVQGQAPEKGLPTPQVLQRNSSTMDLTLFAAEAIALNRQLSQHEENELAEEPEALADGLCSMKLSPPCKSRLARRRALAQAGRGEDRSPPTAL
Chain of Casein kinase I isoform delta (P48730 whole entry, looked up, canonical isoform): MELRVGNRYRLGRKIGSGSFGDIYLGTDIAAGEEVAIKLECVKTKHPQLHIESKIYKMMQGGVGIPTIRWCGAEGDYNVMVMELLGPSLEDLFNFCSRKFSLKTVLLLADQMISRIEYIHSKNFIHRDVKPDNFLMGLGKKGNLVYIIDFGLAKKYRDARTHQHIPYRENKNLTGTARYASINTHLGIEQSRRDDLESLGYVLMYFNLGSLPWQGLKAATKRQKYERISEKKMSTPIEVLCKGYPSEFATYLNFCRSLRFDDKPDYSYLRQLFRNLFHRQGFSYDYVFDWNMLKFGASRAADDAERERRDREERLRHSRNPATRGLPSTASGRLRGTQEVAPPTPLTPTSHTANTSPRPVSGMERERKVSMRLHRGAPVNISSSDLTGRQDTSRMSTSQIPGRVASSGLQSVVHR

Regarding `CC(C)c1noc(-c2ccc(F)cc2)c1-c1ccncc1`, the Activity in [1] is 86%; in [2], 90%.
For `CC(C)c1onc(-c2ccc(F)cc2)c1-c1ccncc1`, in that order: 81% and 28%.
By inhibition is commonly meant the percentage by which the read-out fell short of the control. `COc1ccc(/C=C/C(=O)Nc2cc(-c3[nH]c([S+](C)[O-])nc3-c3ccc(F)cc3)ccn2)c(OC)c1` (centres undefined): the Activity in test [3] was determined as 18%; in [4] it was 94%; in test [5], 90%; in test [6], 96%; in test [7] it was 80%; in test [8] it was 95%. In addition, the values for the Activity in [10], in [11] and in [12] were 94%, 97% and 74%, respectively. The inhibition in test [9] amounted to 86%.
In the case of `COc1ccc(/C=C/C(=O)Nc2cc(-c3[nH]c(SC)nc3-c3ccc(F)cc3)ccn2)c(OC)c1`, the Activity is 10% in test [3]; 74% in [4]; 104% in test [5]; 91% in [6]; 78% in test [7]; 97% in [8]. The Activity was 94% in [10], 88% in [11] and 50% in test [12]. The inhibition in test [9] was 76%.
